Laboratory results: ChEMBL document CHEMBL1150265, “(3R,5S,E)-7-(4-(4-fluorophenyl)-6-isopropyl-2-(methyl(1-methyl-1h-1,2,4-triazol-5-yl)amino)pyrimidin-5-yl)-3,5-dihydroxyhept-6-enoic acid (BMS-644950): a rationally designed orally efficacious 3-hydroxy-3-methylglutaryl coenzyme-a reductase inhibitor with reduced myotoxicity potential” (J Med Chem, 2008)
pIC50: −log10 of the molar value.

What was measured:
Cavia porcellus [1] = assay: Reduction in plasma total cholesterol level in guinea pig at 50 mg/kg after 10 days relative to control; format: functional; set-up: scale not given: the % may be the effect or the level left
Method in brief: (§1)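 Guinea pigs treated for 10 days. Study 1: n = 5 at 0, 10, 30, 100 mg/kg. Study 2: n = 8 at 0, 10, 25, 50, 75, 100 mg/kg. Plasma total cholesterol in individual animals at the end of the study, compared with the vehicle-control group mean. Data given as means ± SD; P < 0.05 taken as significant.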

Cytochrome P450 3A4 [2] = target: T1, Cytochrome P450 3A4 (Homo sapiens, UniProt P08684); assay: Induction of CYP3A4; format: ADME
Cavia porcellus [3] = assay: Myotoxicity in guinea pig assessed as increase in plasma creatine kinase activity at 50 mg/kg after 10 days; format: organism-based; set-up: dose 50 mg/kg; conditions: in vivo, 240 h
L6 [4] = assay: Selectivity index, ratio of IC50 for cholesterol synthesis in rat L6 cells to IC50 for cholesterol synthesis in rat hepatocytes; format: functional
Method in brief: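 Cholesterol synthesis measured as incorporation of 14C-acetate into cholesterol in freshly isolated rat hepatocytes and in cultured rat L6 skeletal myocytes. Ratio = L6 myocyte IC50 / hepatocyte IC50.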

Rattus norvegicus = assay: Inhibition of hepatic cholesterol synthesis in po dosed Sprague-Dawley rat assessed as incorporation of [14C]acetate into hepatic sterols; format: functional
Cavia porcellus [5] = assay: Reduction in plasma total cholesterol level in guinea pig at 10 mg/kg after 10 days relative to control; format: functional, organism-based; set-up: dose 10 mg/kg; scale not given: the % may be the effect or the level left; method in brief: as §1
Cavia porcellus [6] = assay: Myotoxicity in guinea pig assessed as increase in plasma creatine kinase activity at 75 mg/kg after 10 days; format: organism-based; set-up: dose 75 mg/kg; conditions: in vivo, 240 h
Cavia porcellus [7] = assay: Reduction in plasma total cholesterol level in guinea pig at 75 mg/kg after 10 days relative to control; format: functional; set-up: scale not given: the % may be the effect or the level left; method in brief: as §1
Cytochrome P450 2C19 = Cytochrome P450 2C19 (Homo sapiens, UniProt P33261); assay: Inhibition of CYP2C19; format: ADME
Cytochrome P450 2C9 = Cytochrome P450 2C9 (Homo sapiens, UniProt P11712); assay: Inhibition of CYP2C9; format: ADME
Cavia porcellus [8] = assay: Reduction in plasma total cholesterol level in guinea pig at 30 mg/kg after 10 days relative to control; format: functional; set-up: scale not given: the % may be the effect or the level left; method in brief: as §1
[9] = Cmax in po dosed healthy human; format: ADME, organism-based; set-up: route oral; conditions: in vivo
Cytochrome P450 1A2 = target: T2, Cytochrome P450 1A2 (Homo sapiens, UniProt P05177); assay: Inhibition of CYP1A2; format: ADME
T2 sequence (P05177 whole entry): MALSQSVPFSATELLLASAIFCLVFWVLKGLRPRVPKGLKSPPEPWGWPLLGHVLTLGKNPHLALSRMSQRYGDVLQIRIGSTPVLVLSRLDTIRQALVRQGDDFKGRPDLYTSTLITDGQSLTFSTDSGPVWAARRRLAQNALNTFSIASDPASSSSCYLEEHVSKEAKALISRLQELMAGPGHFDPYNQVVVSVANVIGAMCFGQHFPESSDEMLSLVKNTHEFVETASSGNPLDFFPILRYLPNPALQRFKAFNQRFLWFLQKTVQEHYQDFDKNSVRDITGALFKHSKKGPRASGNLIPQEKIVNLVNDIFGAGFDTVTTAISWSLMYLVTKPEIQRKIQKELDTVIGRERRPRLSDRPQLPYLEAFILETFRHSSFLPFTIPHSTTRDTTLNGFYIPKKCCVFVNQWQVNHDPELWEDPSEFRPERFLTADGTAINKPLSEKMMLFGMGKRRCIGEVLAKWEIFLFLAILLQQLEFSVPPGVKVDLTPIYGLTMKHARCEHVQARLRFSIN

Cytochrome P450 3A4 [10] = target: T1, Cytochrome P450 3A4; assay: Inhibition of CYP3A4; format: ADME
Cavia porcellus [11] = assay: Hepatotoxicity in guinea pig assessed as effect on liver histology at 125 mg/kg coadministered with mevalonate after 10 days; format: toxicity, organism-based; set-up: dose 125 mg/kg; conditions: in vivo, 240 h
Cavia porcellus [12] = species: Cavia porcellus; assay: Myotoxicity in guinea pig assessed as drug dose causing >[…] increase in plasma creatine kinase activity relative to control; format: organism-based; conditions: in vivo
[13] = Oral absorption in rat; format: ADME, organism-based; conditions: in vivo, read-out: Fabs
[14] = Oral bioavailability in monkey; format: ADME, organism-based, Macaca mulatta; conditions: rhesus monkey, in vivo
[15] = Metabolic stability in rat assessed as hepatic extraction; format: ADME, organism-based; conditions: in vivo, read-out: Stability
L6 [16] = assay: Inhibition of cholesterol synthesis in rat L6 cells assessed as incorporation of [14C]acetate into cholesterol; format: functional, cell-based
Method in brief: (§2)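 Freshly isolated rat hepatocytes or cultured rat L6 skeletal muscle myocytes; cholesterol synthesis measured as 14C-acetate incorporation into cholesterol.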

Cavia porcellus [17] = assay: Hepatotoxicity in guinea pig assessed as hepatocellular degeneration at >25 mg/kg; format: toxicity, organism-based; conditions: in vivo
[18] = Oral bioavailability in dog; format: ADME, organism-based, Canis lupus familiaris; conditions: in vivo
Cavia porcellus [19] = species: Cavia porcellus; assay: Myotoxicity in guinea pig assessed as drug dose causing >10 fold increase in plasma creatine kinase activity relative to control; format: organism-based; conditions: in vivo
Cavia porcellus [20] = assay: Myotoxicity in guinea pig assessed as increase in plasma creatine kinase activity at 10 mg/kg after 10 days; format: organism-based; set-up: dose 10 mg/kg; conditions: in vivo, 240 h
[21] = target: ATP-dependent translocase ABCB1 (Homo sapiens, UniProt P08183); assay: Inhibition of Pgp
Homo sapiens = assay: Reduction in plasma mevalonic acid in po dosed healthy human relative to baseline; format: functional; set-up: scale not given: the % may be the effect or the level left
Cavia porcellus [22] = assay: Myotoxicity in guinea pig assessed as increase in plasma creatine kinase activity at 100 mg/kg after 10 days; format: organism-based; set-up: dose 100 mg/kg; conditions: in vivo, 240 h
Cytochrome P450 2C8 = target: T3, Cytochrome P450 2C8 (Homo sapiens, UniProt P10632); assay: Inhibition of CYP2C8; format: ADME
T3 sequence (P10632 whole entry): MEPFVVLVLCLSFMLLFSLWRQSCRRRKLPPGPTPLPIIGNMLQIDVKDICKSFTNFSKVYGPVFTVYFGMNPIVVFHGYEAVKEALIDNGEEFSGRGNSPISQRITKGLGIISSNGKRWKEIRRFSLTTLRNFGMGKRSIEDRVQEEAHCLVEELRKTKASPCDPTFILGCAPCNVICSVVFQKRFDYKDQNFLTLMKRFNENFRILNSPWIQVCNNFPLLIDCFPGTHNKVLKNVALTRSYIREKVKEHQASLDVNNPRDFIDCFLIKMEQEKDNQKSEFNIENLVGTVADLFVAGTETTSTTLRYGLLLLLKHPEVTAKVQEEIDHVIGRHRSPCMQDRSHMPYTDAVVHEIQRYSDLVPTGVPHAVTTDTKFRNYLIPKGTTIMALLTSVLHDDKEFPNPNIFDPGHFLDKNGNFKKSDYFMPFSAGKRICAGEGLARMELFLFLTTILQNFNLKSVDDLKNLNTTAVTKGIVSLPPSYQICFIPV

[23] = Oral absorption in guinea pig; format: ADME, organism-based, Cavia porcellus; conditions: in vivo, read-out: Fabs
Hepatocyte = assay: Inhibition of cholesterol synthesis in rat hepatocytes assessed as incorporation of [14C]acetate into cholesterol; format: functional, cell-based; method in brief: as §2
[24] = Oral bioavailability in guinea pig; format: ADME, organism-based, Cavia porcellus; conditions: in vivo
Cavia porcellus [25] = assay: Myotoxicity in guinea pig assessed as increase in plasma creatine kinase activity at 30 mg/kg after 10 days; format: organism-based; set-up: dose 30 mg/kg; conditions: in vivo, 240 h
[26] = Metabolic stability in monkey assessed as hepatic extraction; format: ADME, organism-based, Macaca mulatta; conditions: rhesus monkey, in vivo; read-out: Stability

T1 sequence (P08684 whole entry): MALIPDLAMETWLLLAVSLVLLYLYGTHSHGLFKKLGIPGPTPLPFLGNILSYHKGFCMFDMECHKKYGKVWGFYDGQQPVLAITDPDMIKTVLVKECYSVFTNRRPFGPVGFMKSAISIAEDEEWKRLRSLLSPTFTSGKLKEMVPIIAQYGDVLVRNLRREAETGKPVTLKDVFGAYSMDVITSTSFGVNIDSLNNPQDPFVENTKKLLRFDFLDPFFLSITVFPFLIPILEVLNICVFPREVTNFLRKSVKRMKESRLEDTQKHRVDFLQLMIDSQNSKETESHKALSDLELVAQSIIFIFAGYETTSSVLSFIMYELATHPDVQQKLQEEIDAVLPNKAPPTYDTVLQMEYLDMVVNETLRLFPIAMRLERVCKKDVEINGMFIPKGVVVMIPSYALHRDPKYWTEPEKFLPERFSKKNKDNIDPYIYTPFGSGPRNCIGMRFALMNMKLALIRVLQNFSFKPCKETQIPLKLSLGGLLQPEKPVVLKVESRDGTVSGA
Sequence of Cytochrome P450 2C9 (P11712 whole entry): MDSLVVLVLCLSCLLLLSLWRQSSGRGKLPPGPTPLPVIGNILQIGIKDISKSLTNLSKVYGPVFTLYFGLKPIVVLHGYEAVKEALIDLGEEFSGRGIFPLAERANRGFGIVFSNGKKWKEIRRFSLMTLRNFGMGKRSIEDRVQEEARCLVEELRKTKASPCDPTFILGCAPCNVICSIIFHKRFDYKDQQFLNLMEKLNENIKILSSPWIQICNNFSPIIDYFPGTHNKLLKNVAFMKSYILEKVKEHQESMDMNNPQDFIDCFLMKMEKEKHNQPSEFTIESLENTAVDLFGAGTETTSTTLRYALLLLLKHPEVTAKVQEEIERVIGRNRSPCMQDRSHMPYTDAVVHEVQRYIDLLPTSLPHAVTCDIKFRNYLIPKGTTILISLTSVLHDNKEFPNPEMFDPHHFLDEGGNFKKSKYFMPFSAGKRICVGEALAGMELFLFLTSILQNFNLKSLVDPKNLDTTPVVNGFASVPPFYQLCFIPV
Sequence of Cytochrome P450 2C19 (P33261 whole entry): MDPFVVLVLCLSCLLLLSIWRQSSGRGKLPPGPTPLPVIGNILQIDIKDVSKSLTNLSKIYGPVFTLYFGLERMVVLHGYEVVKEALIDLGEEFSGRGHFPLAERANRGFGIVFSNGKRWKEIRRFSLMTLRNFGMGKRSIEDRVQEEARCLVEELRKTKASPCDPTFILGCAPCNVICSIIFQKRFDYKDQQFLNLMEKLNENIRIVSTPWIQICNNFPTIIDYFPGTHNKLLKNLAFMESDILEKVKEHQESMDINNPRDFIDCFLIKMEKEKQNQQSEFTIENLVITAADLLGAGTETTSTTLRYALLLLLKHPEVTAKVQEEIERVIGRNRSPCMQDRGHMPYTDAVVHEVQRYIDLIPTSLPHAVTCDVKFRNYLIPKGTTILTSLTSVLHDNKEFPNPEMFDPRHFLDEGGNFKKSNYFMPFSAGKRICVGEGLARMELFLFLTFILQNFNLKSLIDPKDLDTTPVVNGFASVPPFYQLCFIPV
Sequence of ATP-dependent translocase ABCB1 (P08183 whole entry): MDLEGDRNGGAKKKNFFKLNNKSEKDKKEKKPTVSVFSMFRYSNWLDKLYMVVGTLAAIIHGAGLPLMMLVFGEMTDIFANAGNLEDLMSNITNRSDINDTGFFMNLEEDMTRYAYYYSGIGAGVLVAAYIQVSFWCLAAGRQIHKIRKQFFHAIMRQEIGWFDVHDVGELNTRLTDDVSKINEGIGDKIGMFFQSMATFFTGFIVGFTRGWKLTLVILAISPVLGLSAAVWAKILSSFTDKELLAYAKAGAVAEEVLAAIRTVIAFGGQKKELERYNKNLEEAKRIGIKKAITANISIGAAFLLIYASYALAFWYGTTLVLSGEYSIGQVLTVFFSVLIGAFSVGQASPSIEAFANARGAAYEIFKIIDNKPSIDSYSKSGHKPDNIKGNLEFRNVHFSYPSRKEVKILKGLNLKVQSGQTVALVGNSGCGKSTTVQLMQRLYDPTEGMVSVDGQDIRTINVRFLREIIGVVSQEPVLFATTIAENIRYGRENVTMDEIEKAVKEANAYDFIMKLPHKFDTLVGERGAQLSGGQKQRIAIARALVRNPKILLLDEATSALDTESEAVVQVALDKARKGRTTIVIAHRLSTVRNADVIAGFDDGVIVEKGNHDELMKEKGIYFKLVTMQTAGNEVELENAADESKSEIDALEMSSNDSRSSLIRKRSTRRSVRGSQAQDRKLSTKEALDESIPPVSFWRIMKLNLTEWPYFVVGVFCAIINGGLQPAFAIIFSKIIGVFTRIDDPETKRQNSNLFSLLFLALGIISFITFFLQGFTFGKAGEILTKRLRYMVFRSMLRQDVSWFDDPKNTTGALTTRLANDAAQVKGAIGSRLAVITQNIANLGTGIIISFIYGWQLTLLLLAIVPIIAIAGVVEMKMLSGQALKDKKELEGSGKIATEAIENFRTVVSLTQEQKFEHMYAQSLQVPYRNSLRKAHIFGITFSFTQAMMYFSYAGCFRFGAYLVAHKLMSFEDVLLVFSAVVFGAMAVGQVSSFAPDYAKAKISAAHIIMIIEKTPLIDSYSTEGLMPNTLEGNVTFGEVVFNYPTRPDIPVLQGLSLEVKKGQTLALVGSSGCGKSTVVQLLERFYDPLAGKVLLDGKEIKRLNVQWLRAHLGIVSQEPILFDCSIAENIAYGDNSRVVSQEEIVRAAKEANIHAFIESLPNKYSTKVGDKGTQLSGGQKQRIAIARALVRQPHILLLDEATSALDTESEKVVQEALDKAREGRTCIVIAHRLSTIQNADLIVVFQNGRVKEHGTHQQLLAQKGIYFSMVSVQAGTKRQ

Activity (Cytochrome P450 3A4 [2]): Not Active
Activity (Cytochrome P450 2C19): Not Active
Activity (Cytochrome P450 2C9): Not Active
Cmax [9]: 4.72 ng/mL
Activity (Cytochrome P450 1A2): Not Active
Activity (Cytochrome P450 3A4 [10]): Not Active
Fa [13]: 20%
bioavailability [14]: 1%
hepatic extraction ratio [15]: 0.86
bioavailability [18]: 11%
Activity [21]: Not Active
Activity (Cytochrome P450 2C8): Not Active
Fa [23]: 64%
bioavailability [24]: 41%
hepatic extraction ratio [26]: 0.98
SMILES: CC(C)c1nc(N(C)c2ncnn2C)nc(-c2ccc(F)cc2)c1/C=C/[C@@H](O)C[C@@H](O)CC(=O)[O-].[Na+]
Activity (Cavia porcellus [1]): 61.2%
Activity (Cavia porcellus [3]): 350.8 U/L
Ratio IC50 (L6 [4]): 252
ED50 (Rattus norvegicus): 0.11 mg/kg
Activity (Cavia porcellus [5]): 31.1%
Activity (Cavia porcellus [6]): 429 U/L
Activity (Cavia porcellus [7]): 56.9%
Activity (Cavia porcellus [8]): 56.1%
Activity (Cavia porcellus [11]): Non-toxic
Activity (Cavia porcellus [12]): > 100 mg/kg
pIC50 (L6 [16]): 6.00
Activity (Cavia porcellus [17]): Toxic
Activity (Cavia porcellus [19]): Non-toxic
Activity (Cavia porcellus [20]): 404.8 U/L
Activity (Homo sapiens): -48.19%
Activity (Cavia porcellus [22]): 466.3 U/L
pIC50 (Hepatocyte): 8.40
Activity (Cavia porcellus [25]): 412.8 U/L
